Experimental data as given in ChEMBL document CHEMBL1142010, “Synthesis and in vitro antitrypanosomal activity of novel Nifurtimox analogues” (2005).

Key:
Format in all cases: functional
Trypanosoma cruzi [1] = experiment: Percent of growth inhibition of Trypanosoma cruzi (Y strain) epimastigote forms at compound concentration of 1 mg/mL after incubation for 24 hr
In short: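 Y-strain epimastigotes were grown at 28 °C in LIT medium with 10% heat-inactivated (56°, 30 min) fetal calf serum. Log-phase parasites, started at 2 × 10⁶/mL, were exposed to compound in DMSO (1% final). Growth and viability were read every 24 h by inverted microscopy, absorbance at 580 nm and Neubauer counts, in triplicate. Growth inhibition % is the mean of three experiments.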

Trypanosoma cruzi [2] = experiment: Percent of growth inhibition of Trypanosoma cruzi (Y strain) epimastigote forms at compound concentration of 100 mg/mL after incubation for 24 hr; parameters: inhibition: dose or concentration left out as unconfirmed
Trypanosoma cruzi [3] = experiment: Percent of growth inhibition of Trypanosoma cruzi (Y strain) epimastigote forms at compound concentration of 10 mg/mL after incubation for 24 hr; parameters: inhibition: dose or concentration left out as unconfirmed
Trypanosoma cruzi [4] = experiment: Percent of growth inhibition of Trypanosoma cruzi (Y strain) epimastigote forms at compound concentration of 1 mg/mL after incubation for 72 hr; parameters: inhibition: dose or concentration left out as unconfirmed
Trypanosoma cruzi [5] = experiment: Percent of growth inhibition of Trypanosoma cruzi (Y strain) epimastigote forms at compound concentration of 10 mg/mL after incubation for 72 hr; parameters: inhibition: dose or concentration left out as unconfirmed
Trypanosoma cruzi [6] = experiment: Percent of growth inhibition of Trypanosoma cruzi (Y strain) epimastigote forms at compound concentration of 1 mg/mL after incubation for 48 hr; parameters: inhibition: dose or concentration left out as unconfirmed
Trypanosoma cruzi [7] = experiment: Percent of growth inhibition of Trypanosoma cruzi (Y strain) epimastigote forms at compound concentration of 10 mg/mL after incubation for 48 hr; parameters: inhibition: dose or concentration left out as unconfirmed
Trypanosoma cruzi [8] = experiment: Percent of growth inhibition of Trypanosoma cruzi (Y strain) epimastigote forms at compound concentration of 10 mg/mL after incubation for 98 hr; parameters: inhibition: dose or concentration left out as unconfirmed

O=C(/C=C/c1cccs1)NCc1ccccc1
inhibition at 1000 µg/mL (Trypanosoma cruzi [1]): 17.4% | inhibition (Trypanosoma cruzi [2]): 39.1% | inhibition (Trypanosoma cruzi [3]): 17.4% | inhibition (Trypanosoma cruzi [4]): 10.7% | inhibition (Trypanosoma cruzi [5]): 19.6% | inhibition (Trypanosoma cruzi [6]): 15% | inhibition (Trypanosoma cruzi [7]): 22.5% | inhibition (Trypanosoma cruzi [8]): 13.2%

O=C(/C=C/c1ccc([N+](=O)[O-])o1)Nc1nc2c(Cl)cccc2s1
inhibition at 1000 µg/mL (Trypanosoma cruzi [1]): 26.1% | inhibition (Trypanosoma cruzi [2]): 100% | inhibition (Trypanosoma cruzi [3]): 21.7% | inhibition (Trypanosoma cruzi [4]): 23.2% | inhibition (Trypanosoma cruzi [5]): 50% | inhibition (Trypanosoma cruzi [6]): 22.5% | inhibition (Trypanosoma cruzi [7]): 42.5% | inhibition (Trypanosoma cruzi [8]): 50%

O=C(/C=C/c1ccc([N+](=O)[O-])o1)NCc1ccccc1
inhibition at 1000 µg/mL (Trypanosoma cruzi [1]): 47.8% | inhibition (Trypanosoma cruzi [2]): 100% | inhibition (Trypanosoma cruzi [3]): 100% | inhibition (Trypanosoma cruzi [4]): 71.4% | inhibition (Trypanosoma cruzi [5]): 100% | inhibition (Trypanosoma cruzi [6]): 65% | inhibition (Trypanosoma cruzi [7]): 100% | inhibition (Trypanosoma cruzi [8]): 100%

CC(C)CNC(=O)/C=C/c1ccc([N+](=O)[O-])o1
inhibition at 1000 µg/mL (Trypanosoma cruzi [1]): 47.8% | inhibition (Trypanosoma cruzi [2]): 100% | inhibition (Trypanosoma cruzi [3]): 100% | inhibition (Trypanosoma cruzi [4]): 69.6% | inhibition (Trypanosoma cruzi [5]): 100% | inhibition (Trypanosoma cruzi [6]): 65% | inhibition (Trypanosoma cruzi [7]): 100% | inhibition (Trypanosoma cruzi [8]): 100%

O=C(/C=C/c1ccc([N+](=O)[O-])o1)NCc1ccc2c(c1)OCO2
inhibition at 1000 µg/mL (Trypanosoma cruzi [1]): 52.2% | inhibition (Trypanosoma cruzi [2]): 100% | inhibition (Trypanosoma cruzi [3]): 100% | inhibition (Trypanosoma cruzi [4]): 71.4% | inhibition (Trypanosoma cruzi [5]): 100% | inhibition (Trypanosoma cruzi [6]): 67.5% | inhibition (Trypanosoma cruzi [7]): 100% | inhibition (Trypanosoma cruzi [8]): 100%

O=C(/C=C/c1ccc([N+](=O)[O-])o1)NCc1ccc(Cl)cc1
inhibition at 1000 µg/mL (Trypanosoma cruzi [1]): 39.1% | inhibition (Trypanosoma cruzi [2]): 100% | inhibition (Trypanosoma cruzi [3]): 100% | inhibition (Trypanosoma cruzi [4]): 67.8% | inhibition (Trypanosoma cruzi [5]): 100% | inhibition (Trypanosoma cruzi [6]): 60% | inhibition (Trypanosoma cruzi [7]): 100%

O=C(/C=C/c1ccc([N+](=O)[O-])s1)NCc1ccccc1
inhibition at 1000 µg/mL (Trypanosoma cruzi [1]): 26.1% | inhibition (Trypanosoma cruzi [2]): 100% | inhibition (Trypanosoma cruzi [3]): 30.4% | inhibition (Trypanosoma cruzi [4]): 25% | inhibition (Trypanosoma cruzi [5]): 53.6% | inhibition (Trypanosoma cruzi [7]): 47.5% | inhibition (Trypanosoma cruzi [8]): 55.9%

O=C(/C=C/c1ccco1)NCc1ccccc1
inhibition at 1000 µg/mL (Trypanosoma cruzi [1]): 8.7% | inhibition (Trypanosoma cruzi [2]): 39.1% | inhibition (Trypanosoma cruzi [3]): 21.7% | inhibition (Trypanosoma cruzi [4]): 5.36% | inhibition (Trypanosoma cruzi [5]): 28.6% | inhibition (Trypanosoma cruzi [6]): 5% | inhibition (Trypanosoma cruzi [7]): 32.5% | inhibition (Trypanosoma cruzi [8]): 19.1%

C[S+](C)[O-] [DIMETHYL SULFOXIDE]
inhibition at 1000 µg/mL (Trypanosoma cruzi [1]): 0% | inhibition (Trypanosoma cruzi [2]): 0% | inhibition (Trypanosoma cruzi [3]): 0% | inhibition (Trypanosoma cruzi [4]): 0% | inhibition (Trypanosoma cruzi [5]): 0% | inhibition (Trypanosoma cruzi [6]): 0% | inhibition (Trypanosoma cruzi [7]): 0% | inhibition (Trypanosoma cruzi [8]): 0%

CC1CS(=O)(=O)CCN1/N=C/c1ccc([N+](=O)[O-])o1 (stereo not drawn) [NIFURTIMOX]
inhibition at 1000 µg/mL (Trypanosoma cruzi [1]): 17.4% | inhibition at 100000 µg/mL (Trypanosoma cruzi [2]): 100% | inhibition at 10000 µg/mL (Trypanosoma cruzi [3]): 100% | inhibition at 1000 µg/mL (Trypanosoma cruzi [4]): 19.6% | inhibition at 10000 µg/mL (Trypanosoma cruzi [5]): 100% | inhibition at 1000 µg/mL (Trypanosoma cruzi [6]): 20% | inhibition at 10000 µg/mL (Trypanosoma cruzi [7]): 100% | inhibition at 10000 µg/mL (Trypanosoma cruzi [8]): 100%
